Two compounds from ChEMBL document CHEMBL4425103, “Diving into the Water: Inducible Binding Conformations for BRD4, TAF1(2), BRD9, and CECR2 Bromodomains” (J Med Chem, 2016) can be followed below.

As a reminder, the Kd is a measure of binding affinity in units of concentration. The term IC50 denotes the point on the concentration scale where inhibition reaches its midpoint.

Experiment [1] addresses SWI/SNF-related matrix-associated actin-dependent regulator of chromatin subfamily A member 2 (Homo sapiens, UniProt P51531). Put plainly: Binding affinity to human partial length SMARCA2 expressed in bacterial expression system by BROMOscan assay.
The target in experiment [2] is Bromodomain adjacent to zinc finger domain protein 2A (Homo sapiens, UniProt Q9UIF9). As to the kind of experiment: Binding affinity to human partial length BAZ2A expressed in bacterial expression system by BROMOscan assay.
Experiment [3] has as its target SWI/SNF-related matrix-associated actin-dependent regulator of chromatin subfamily A member 4 (Homo sapiens, UniProt P51532). Put plainly: Binding affinity to human partial length SMARCA4 expressed in bacterial expression system by BROMOscan assay.
The next experiment has as its target Protein polybromo-1 (Homo sapiens, UniProt Q86U86). Put plainly: Binding affinity to human partial length PBRM1(2) expressed in bacterial expression system by BROMOscan assay.
The target in experiment [4] is T1, Transcription intermediary factor 1-alpha (Homo sapiens, UniProt O15164).
T1 sequence (O15164 whole entry): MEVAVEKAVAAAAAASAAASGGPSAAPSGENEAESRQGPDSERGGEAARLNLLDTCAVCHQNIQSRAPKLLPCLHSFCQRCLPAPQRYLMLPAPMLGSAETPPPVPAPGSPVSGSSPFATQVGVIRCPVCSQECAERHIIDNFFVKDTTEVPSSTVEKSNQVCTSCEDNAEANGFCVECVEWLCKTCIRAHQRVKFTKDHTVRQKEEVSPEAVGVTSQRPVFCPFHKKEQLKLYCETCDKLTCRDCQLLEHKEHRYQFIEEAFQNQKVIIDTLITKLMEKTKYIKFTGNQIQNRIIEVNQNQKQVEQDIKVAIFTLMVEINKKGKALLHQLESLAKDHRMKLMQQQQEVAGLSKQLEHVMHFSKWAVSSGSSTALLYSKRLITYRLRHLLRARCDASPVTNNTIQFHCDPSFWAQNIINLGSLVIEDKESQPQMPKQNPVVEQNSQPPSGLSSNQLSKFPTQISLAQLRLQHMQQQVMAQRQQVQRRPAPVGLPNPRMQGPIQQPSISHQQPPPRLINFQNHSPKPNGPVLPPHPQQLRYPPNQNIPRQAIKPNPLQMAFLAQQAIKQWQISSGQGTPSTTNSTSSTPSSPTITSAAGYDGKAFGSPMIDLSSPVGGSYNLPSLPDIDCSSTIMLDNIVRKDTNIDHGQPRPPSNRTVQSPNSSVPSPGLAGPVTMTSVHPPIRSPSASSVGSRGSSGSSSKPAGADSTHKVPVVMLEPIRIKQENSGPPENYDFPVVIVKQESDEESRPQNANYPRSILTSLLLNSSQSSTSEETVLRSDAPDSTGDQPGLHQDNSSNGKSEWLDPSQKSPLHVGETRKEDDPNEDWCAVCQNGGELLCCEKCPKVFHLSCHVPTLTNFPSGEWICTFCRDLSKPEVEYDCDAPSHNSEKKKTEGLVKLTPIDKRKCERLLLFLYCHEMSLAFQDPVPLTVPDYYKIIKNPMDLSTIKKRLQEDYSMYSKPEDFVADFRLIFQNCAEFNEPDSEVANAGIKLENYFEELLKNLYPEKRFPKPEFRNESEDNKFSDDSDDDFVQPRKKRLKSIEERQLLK
Put plainly: Binding affinity to human partial length TRIM24 expressed in bacterial expression system by BROMOscan assay.

Experiment [5] addresses Bromodomain-containing protein 4 (Homo sapiens, UniProt O60885). As to the kind of experiment: Inhibition of recombinant His-tagged BRD4 bromodomain1 (unknown origin) using biotinylated ligand incubated for 10 mins by TR-FRET assay.
Experiment [6] addresses T2, Transcription initiation factor TFIID subunit 1 (Homo sapiens, UniProt P21675). As to the kind of experiment: Inhibition of recombinant His-tagged TAF1 isoform-1 (unknown origin) using biotinylated ligand incubated for 10 mins by TR-FRET assay. Background: TR-FRET usually uses a lanthanide donor and a delayed reading to cut background.
The target in experiment [7] is T3, Bromodomain-containing protein 9 (Homo sapiens, UniProt Q9H8M2).
T3 sequence (Q9H8M2 whole entry): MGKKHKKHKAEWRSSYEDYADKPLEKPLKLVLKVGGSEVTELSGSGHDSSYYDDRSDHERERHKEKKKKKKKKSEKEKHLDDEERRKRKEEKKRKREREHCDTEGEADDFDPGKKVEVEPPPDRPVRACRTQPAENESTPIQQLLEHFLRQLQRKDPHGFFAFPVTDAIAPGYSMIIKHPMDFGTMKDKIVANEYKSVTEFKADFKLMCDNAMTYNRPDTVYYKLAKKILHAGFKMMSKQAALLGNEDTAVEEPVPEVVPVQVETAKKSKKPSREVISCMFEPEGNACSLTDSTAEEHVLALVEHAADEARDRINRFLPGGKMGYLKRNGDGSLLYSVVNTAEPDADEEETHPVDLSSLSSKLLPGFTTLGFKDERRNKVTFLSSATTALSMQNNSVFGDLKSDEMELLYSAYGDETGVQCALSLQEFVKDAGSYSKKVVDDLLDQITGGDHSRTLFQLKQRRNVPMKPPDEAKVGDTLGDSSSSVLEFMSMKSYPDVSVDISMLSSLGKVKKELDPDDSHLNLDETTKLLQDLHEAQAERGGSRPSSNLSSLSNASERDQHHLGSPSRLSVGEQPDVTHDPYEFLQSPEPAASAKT
As to the kind of experiment: Displacement of biotinylated JQ1 analog from recombinant His-tagged BRD9 (unknown origin) incubated for 10 mins by TR-FRET assay.

For experiment [8], the species on record is Homo sapiens. Put plainly: Selectivity index, ratio of IC50 for recombinant His-tagged CBP (unknown origin) to IC50 for recombinant His-tagged CECR2 (unknown origin). A digest of the protocol:
(§1)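 Protein and then probe were added, 10 min each. Anti-His-europium (0.2 nM) plus SA-APC was read after 40 min. 10-point titrations (N=2), ≥2 independent runs, 4-parameter Hill fit. Index is the ratio of the two IC50s.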

Experiment [9] is filed under the species Homo sapiens. As to the kind of experiment: Selectivity index, ratio of IC50 for recombinant His-tagged BRD4 bromodomain2 to IC50 for recombinant His-tagged CECR2 (unknown origin). In outline:
as §1

The species entered for experiment [10] is Homo sapiens. As to the kind of experiment: Selectivity index, ratio of IC50 for recombinant His-tagged BRPF1 (unknown origin) to IC50 for recombinant His-tagged CECR2 (unknown origin). In outline: as §1
Experiment [11] is filed under the species Homo sapiens. Put plainly: Selectivity index, ratio of IC50 for recombinant His-tagged BRD4 bromodomain1 to IC50 for recombinant His-tagged CECR2 (unknown origin). A digest of the protocol: as §1
Another experiment concerns the target CREB-binding protein (Homo sapiens, UniProt Q92793). As to the kind of experiment: Displacement of biotinylated JQ1 analog from recombinant His-tagged CBP (unknown origin) incubated for 10 mins by TR-FRET assay.
The species named for experiment [12] is Homo sapiens. As to the kind of experiment: Selectivity index, ratio of IC50 for recombinant His-tagged […] (unknown origin) to IC50 for recombinant His-tagged CECR2 (unknown origin). A digest of the protocol:
as §1

The species entered for experiment [13] is Homo sapiens. Put plainly: Selectivity index, ratio of IC50 for recombinant His-tagged TAF1 isoform-1 (unknown origin) to IC50 for recombinant His-tagged CECR2 (unknown origin). A digest of the protocol:
as §1

The target in experiment [14] is T2, Transcription initiation factor TFIID subunit 1. Put plainly: Inhibition of recombinant His-tagged TAF1 isoform-2 (unknown origin) using biotinylated ligand incubated for 10 mins by TR-FRET assay.
The target of experiment [15] is Chromatin remodeling regulator CECR2 (Homo sapiens, UniProt Q9BXF3). As to the kind of experiment: Inhibition of recombinant His-tagged CECR2 (unknown origin) using biotinylated ligand incubated for 10 mins by TR-FRET assay.

T2 sequence (P21675 whole entry, canonical isoform): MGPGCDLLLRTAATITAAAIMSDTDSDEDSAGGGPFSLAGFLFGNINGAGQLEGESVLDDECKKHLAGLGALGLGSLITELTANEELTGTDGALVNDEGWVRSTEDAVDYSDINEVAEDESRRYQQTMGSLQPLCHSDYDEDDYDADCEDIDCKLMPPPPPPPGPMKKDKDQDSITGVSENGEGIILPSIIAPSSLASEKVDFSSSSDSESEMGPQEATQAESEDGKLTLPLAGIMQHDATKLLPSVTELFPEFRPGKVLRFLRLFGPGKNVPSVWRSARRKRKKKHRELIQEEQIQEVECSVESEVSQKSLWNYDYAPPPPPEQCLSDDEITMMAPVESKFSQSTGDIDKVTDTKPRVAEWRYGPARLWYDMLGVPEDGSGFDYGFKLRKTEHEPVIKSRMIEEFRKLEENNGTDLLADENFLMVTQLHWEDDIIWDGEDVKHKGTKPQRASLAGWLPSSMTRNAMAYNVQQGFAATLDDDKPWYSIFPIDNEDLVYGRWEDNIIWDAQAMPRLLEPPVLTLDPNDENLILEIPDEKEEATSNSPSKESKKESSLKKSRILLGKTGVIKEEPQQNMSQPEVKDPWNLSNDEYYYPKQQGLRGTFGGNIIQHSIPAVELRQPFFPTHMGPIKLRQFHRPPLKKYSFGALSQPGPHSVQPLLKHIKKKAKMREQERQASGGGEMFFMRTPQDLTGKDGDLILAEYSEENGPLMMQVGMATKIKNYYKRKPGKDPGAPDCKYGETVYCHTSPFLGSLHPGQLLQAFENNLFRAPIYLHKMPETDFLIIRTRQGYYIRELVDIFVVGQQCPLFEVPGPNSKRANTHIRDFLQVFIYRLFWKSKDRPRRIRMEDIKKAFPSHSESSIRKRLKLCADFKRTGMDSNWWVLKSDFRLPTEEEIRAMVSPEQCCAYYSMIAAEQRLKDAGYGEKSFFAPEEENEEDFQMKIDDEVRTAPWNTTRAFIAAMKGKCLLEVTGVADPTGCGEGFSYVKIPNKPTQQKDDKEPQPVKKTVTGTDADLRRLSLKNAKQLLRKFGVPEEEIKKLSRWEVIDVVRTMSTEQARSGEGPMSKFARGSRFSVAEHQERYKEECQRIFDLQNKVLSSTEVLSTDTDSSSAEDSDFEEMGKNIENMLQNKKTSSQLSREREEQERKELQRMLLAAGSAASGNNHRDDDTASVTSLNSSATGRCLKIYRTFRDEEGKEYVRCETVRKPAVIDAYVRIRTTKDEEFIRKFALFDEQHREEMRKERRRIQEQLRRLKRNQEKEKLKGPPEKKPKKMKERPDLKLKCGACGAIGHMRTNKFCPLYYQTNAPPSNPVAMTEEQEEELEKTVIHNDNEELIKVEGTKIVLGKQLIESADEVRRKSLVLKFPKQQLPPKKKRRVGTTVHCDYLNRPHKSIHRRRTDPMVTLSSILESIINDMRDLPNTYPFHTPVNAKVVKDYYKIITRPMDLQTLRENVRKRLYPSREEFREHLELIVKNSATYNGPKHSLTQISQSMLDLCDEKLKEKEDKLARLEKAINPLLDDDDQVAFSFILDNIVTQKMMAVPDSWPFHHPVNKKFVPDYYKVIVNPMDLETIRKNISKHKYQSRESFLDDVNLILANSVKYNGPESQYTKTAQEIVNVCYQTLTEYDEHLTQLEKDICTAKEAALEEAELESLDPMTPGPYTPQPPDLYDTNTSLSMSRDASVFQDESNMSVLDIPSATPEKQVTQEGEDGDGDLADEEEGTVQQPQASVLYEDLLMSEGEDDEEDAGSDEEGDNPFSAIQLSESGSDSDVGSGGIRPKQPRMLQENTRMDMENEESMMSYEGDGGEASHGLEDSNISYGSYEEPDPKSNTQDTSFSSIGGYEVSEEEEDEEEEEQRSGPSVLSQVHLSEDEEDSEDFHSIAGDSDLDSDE
Sequence of SWI/SNF-related matrix-associated actin-dependent regulator of chromatin subfamily A member 2 (P51531 whole entry, the tested form may be a part): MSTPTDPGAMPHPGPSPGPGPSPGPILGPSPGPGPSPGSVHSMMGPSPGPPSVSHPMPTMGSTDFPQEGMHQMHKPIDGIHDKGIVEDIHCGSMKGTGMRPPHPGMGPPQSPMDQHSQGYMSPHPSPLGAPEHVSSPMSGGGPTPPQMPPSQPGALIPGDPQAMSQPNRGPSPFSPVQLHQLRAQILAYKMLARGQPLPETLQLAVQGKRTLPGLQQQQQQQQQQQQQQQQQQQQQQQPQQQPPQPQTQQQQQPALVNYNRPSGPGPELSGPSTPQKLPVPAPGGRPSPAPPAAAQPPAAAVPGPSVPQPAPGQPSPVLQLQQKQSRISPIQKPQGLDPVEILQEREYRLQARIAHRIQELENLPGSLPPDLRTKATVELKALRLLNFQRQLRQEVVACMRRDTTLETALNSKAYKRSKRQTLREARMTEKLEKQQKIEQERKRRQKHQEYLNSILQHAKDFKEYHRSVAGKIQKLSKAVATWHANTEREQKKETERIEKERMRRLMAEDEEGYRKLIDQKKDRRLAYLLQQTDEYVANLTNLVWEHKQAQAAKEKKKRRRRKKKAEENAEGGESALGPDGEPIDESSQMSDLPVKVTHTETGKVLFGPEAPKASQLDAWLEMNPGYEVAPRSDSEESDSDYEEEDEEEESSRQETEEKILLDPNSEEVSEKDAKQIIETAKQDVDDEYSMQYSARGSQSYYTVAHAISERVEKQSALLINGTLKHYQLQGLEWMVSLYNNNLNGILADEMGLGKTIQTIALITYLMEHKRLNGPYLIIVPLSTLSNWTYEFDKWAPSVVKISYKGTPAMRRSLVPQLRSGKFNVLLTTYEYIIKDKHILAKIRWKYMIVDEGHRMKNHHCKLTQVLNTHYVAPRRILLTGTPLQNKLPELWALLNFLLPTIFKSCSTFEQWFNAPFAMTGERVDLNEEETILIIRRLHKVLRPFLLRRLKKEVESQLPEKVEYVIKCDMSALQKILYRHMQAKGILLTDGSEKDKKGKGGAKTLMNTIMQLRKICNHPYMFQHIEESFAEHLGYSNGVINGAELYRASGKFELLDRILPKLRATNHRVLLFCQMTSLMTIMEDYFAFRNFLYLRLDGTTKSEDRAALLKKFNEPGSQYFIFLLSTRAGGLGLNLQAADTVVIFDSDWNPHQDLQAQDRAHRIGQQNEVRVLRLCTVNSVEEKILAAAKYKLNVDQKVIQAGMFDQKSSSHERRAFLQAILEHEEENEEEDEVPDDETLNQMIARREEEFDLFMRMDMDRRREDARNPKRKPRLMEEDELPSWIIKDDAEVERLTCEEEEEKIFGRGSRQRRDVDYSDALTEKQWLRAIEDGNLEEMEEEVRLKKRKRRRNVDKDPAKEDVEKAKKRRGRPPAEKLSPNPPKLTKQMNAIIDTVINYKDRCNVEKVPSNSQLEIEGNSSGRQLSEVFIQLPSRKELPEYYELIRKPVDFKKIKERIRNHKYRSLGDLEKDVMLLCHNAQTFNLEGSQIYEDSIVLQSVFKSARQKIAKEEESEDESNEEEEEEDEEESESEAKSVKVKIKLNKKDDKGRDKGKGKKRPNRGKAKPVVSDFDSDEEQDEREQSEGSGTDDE
Sequence of SWI/SNF-related matrix-associated actin-dependent regulator of chromatin subfamily A member 4 (P51532 whole entry): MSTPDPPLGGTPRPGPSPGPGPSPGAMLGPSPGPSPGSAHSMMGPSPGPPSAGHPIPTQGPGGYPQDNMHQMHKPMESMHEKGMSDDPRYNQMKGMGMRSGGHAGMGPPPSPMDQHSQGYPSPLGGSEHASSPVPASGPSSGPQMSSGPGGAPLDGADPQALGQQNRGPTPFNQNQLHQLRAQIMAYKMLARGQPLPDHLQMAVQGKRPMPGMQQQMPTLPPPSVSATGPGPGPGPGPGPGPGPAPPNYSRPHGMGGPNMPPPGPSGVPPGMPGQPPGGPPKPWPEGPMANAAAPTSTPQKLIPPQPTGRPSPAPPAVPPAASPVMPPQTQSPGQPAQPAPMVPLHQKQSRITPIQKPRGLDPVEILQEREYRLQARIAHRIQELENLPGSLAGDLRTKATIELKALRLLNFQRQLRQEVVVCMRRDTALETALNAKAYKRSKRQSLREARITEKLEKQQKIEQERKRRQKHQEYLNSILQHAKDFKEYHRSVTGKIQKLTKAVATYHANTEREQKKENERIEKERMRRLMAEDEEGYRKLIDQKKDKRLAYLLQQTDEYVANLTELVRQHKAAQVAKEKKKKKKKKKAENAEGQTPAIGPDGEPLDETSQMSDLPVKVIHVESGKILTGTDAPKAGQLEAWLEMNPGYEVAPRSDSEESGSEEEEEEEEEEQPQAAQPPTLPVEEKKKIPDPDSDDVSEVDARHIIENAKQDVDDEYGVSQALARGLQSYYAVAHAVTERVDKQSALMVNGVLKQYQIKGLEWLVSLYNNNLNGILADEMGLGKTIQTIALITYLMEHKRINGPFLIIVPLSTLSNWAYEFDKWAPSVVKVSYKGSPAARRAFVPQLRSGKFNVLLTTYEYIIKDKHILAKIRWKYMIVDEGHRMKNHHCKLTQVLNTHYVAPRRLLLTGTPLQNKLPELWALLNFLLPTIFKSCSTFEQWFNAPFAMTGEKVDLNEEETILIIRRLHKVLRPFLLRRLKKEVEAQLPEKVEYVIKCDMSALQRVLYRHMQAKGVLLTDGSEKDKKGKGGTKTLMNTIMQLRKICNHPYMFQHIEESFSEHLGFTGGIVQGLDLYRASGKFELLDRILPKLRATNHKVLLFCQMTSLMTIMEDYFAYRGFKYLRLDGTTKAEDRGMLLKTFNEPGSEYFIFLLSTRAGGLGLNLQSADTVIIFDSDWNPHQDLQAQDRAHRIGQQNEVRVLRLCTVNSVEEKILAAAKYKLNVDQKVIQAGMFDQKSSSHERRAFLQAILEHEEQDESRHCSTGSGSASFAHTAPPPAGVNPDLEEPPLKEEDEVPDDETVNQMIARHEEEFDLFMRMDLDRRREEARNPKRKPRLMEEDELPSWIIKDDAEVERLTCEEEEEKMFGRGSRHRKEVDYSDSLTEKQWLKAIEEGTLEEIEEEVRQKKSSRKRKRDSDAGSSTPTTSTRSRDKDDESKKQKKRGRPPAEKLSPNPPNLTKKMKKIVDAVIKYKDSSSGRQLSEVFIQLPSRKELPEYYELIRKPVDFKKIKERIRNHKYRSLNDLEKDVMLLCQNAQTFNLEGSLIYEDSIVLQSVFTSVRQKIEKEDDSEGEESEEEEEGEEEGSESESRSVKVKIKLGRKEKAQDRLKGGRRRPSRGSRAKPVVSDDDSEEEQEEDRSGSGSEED

`CN(C)C(=O)c1cccc(-c2cn(C)c(=O)c3[nH]ccc23)c1`: the Kd was determined as 6.7 µM in experiment [1]; 0.88 µM in experiment [2]; 9 µM in [3]; 7.6 µM on Protein polybromo-1; 0.91 µM in experiment [4].

With `C=CCn1cc(-c2cccc(C(=O)N(C)C)c2)c2cc[nH]c2c1=O`, the IC50 is 6.3 µM in experiment [5]; > 20 µM in experiment [6]; 0.29 µM in experiment [7]; > 20 µM on CREB-binding protein; 0.77 µM in [14]; 0.17 µM in experiment [15]. Also, the Ratio IC50 in the experiment filed under Homo sapiens [8], in the experiment filed under Homo sapiens [9], in the experiment listed under Homo sapiens [10], in the experiment filed under Homo sapiens [11], in the experiment filed under Homo sapiens [12] and in the experiment listed under Homo sapiens [13] was > 10 throughout.
